Assay outcomes: PubChem BioAssay, Sanford-Burnham Center for Chemical Genomics
XBP1 UPR activ: adaptive UPR (XBP1) activation. CHO-XBP1 luciferase reporter, IRE1-XBP1 UPR activation, luminescence; percent of tunicamycin response, DMSO as zero. activation, % at 20 µM. 330,000 tested, 0.33% active. AID 463104;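 active means versus positive control, 20 µM dose yields 30% or more activation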;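 further: 100% = tunicamycin at 10 µg/mL and 0% = DMSO only wells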
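Material: CHO-XBP1 cells stably carrying IRE1-XBP1-driven luciferase reporter | Medium: F12 with 10% serum | Compound dosing: 20 µM single concentration, DMSO 1% | Incubation: Overnight seeding at 37 °C, 6 h compound treatment at 37 °C | Detection: Steady-Glo luminescence read | Read-out basis: % activation of reporter signal versus tunicamycin and DMSO controls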
Jurkat NFkB inh: lowers PMA/ionomycin-induced NF-kB signal in Jurkat cells | 330,000 tested, 0.53% active | inhibition, % at 4 µM | AID 435003 | PMA/ionomycin-induced NF-kB luciferase reporter, luminescence; in the data active means inhibition above about 50%
CHOP UPR activ: apoptotic UPR (CHOP) activation | CHO-CHOP luciferase reporter, luminescence; percent of tunicamycin response over DMSO baseline | activation, % at 10 µM | 330,000 tested, 0.34% active;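 active means at 10 µM dose, activation of 40% or more, normalized to positive control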;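 further: 100% = tunicamycin at 10 µg/mL and 0% = DMSO alone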
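Assay system: CHO cells with stable CHOP pathway luciferase reporter; Buffer or medium: F12 plus 10% serum; Times: 16-18 h cell attachment, then 6 h compound exposure, 37 °C; Signal: luciferase luminescence; Read-out basis: percent activation relative to tunicamycin control; Control set: tunicamycin high control, DMSO low control.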
697 NFkB inh: inhibitors of the PMA/ionomycin-induced NF-kB reporter in 697 B cells. 697 B-cell NF-kB luciferase reporter, 16 h. inhibition, % at 4 µM. 330,000 tested, 0.33% active; in the data active means inhibition above about 35%
CRFBP-R2 block: CRF-BP/CRF-R2 complex antagonism; HEK293 CRF-R2/CRF-BP, CRF-induced calcium fluorescence; inhibition, % at 11.8 µM; 350,000 tested, 0.59% active; AID 588475;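 active means inhibition of the ligand-induced calcium signal above about 50% at the single tested concentration, limit read from the data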
697 NFkB conf: inhibitors of the PMA/ionomycin-induced NF-kB reporter in 697 B cells, retest; 697 B-cell NF-kB luciferase, 16 h; 2,000 tested, 35% active; AID 449746; shares compounds with 697 NFkB inh; inhibition, % at 4 µM; in the data active means inhibition mostly above about 28%, no sharp cut-off; inactive means mostly below about 22%
The depositor's hits bear a star; i = inactive; / = not tested or not shown. An excerpt weighted towards active compounds, which were near 1.8% of everything screened.

SMILES | XBP1 UPR activ | Jurkat NFkB inh | CHOP UPR activ | 697 NFkB inh | CRFBP-R2 block | 697 NFkB conf
Cc1ccccc1NS(=O)(=O)c1ccc(F)cc1 | 1 | -3 | 1 | 8 | 3 | /
CN(Cc1ccccc1)c1nc(-c2ccc([N+](=O)[O-])cc2)nc2ccccc12 | -2 | -9 | -2 | -1 | -15 | /
CCOC(=O)c1c(C)[nH]c(N=Nc2cccc(C)c2)c1C | 12 | -111 | 3 | -179 | -29 | /
O=C(COc1ccc(F)c(Cl)c1)N1CCCCCCC1 | -1 | -5 | 3 | -5 | 4 | /
COCCn1c(=O)[nH]c(=O)c2c1nc(-c1ccc(-c3ccc(Cl)cc3[N+](=O)[O-])o1)n2Cc1ccccc1 | -1 | 4 | 22 | 21 | 11 | /
COc1ccc(-c2ccoc2)cc1[C@H]1[C@H]2C=CC[C@@H](C)[C@@H]2C(=O)N1Cc1ccccc1 | -1 | 6 | 3 | 47* | 10 | 40*
COc1ccccc1COc1ccc2c(C)c(CC(=O)O)c(=O)oc2c1C | 8 | 3 | 0 | 3 | -11 | /
CCN1C(=O)c2cccc3c(S(=O)(=O)Nc4ccncc4)ccc1c23 | 0 | -1 | 0 | 37* | 0 | 10
Cc1ccc(S(=O)(=O)Nc2nc3ccccc3nc2NCc2ccc3c(c2)OCO3)cc1C | 1 | 3 | 0 | -15 | 12 | /
O=C(c1cccs1)N1N=C(c2ccccc2)CC1c1ccccc1O (centres undefined) | 2 | 1 | 3 | 6 | 41 | /
CC(C)CC(=O)Nc1ccc(C(=O)COC(=O)CN2C(=O)NC3(CCCCC3C)C2=O)cc1 (centres undefined) | 0 | 5 | 1 | 19 | 13 | /
CCN1C(=O)c2cccc3c(S(=O)(=O)Nc4ccccn4)ccc1c23 | 1 | 3 | 0 | 58* | -24 | 54*
COc1ccc(-n2ccn3c(CCC(=O)N4CCN(c5cccc(C)c5C)CC4)nnc3c2=O)cc1 | -2 | -5 | 2 | -11 | -9 | /
COC(=O)c1cn(NC(=O)C2CCC(C)CC2)c(=O)c2ccccc12 (centres undefined) | 2 | 3 | 0 | -8 | -10 | /
Cc1ccc([C@H]2N[C@]3(CCCN(Cc4cccn4C)C3=O)[C@H]3C(=O)N(C)C(=O)[C@@H]23)cc1 | / | / | / | / | 18 | /
COc1ccc(Br)cc1/C=N/NC(=O)c1cc(OC)c(OC)c(OC)c1 | -4 | 8 | 3 | 13 | 4 | /
Cn1c(=O)cc(OCCCC(=O)NC2CCCC2)c2ccccc21 | 3 | 4 | 1 | 69* | 0 | 46*
N=c1c2c(n(Cc3cccc(Cl)c3)c3c1CCC3)CCCC2 | 2 | 41 | 2 | 43* | 13 | 38*
CCN(CC(=O)N1CCOCC1)S(=O)(=O)c1ccccc1 | 0 | 11 | 0 | 10 | -6 | /
C=CCN(c1ccccc1)S(=O)(=O)c1cccc(C(=O)OCC(=O)NC2CC2)c1 | -2 | -7 | -1 | 3 | 15 | /
CC1CCCCN1C(=O)C1CCN(c2nc(-c3ccccc3)nc3c2CCC3)CC1 (centres undefined) | -2 | -3 | 2 | -17 | -7 | /
c1ccc2sc(SCSc3nc4ccccc4s3)nc2c1 | 1 | -9 | 1 | 5 | -10 | /
Cc1ccc(/C=C/c2nc3ccccc3s2)s1 | -5 | -106 | -7 | -381 | -9 | -277
CC(=O)/C(C#N)=C1\NC(=O)C(Cc2cc(Cl)ccc2Cl)S1 (centres undefined) | -4 | -7 | 2 | i | 23 | i
O=C(c1ccco1)N1CCN(c2ncnc3c2[nH]c2ccc(Br)cc23)CC1 | / | / | / | / | 9 | /
SMILES | XBP1 UPR activ | Jurkat NFkB inh | CHOP UPR activ | 697 NFkB inh | CRFBP-R2 block | 697 NFkB conf
COc1ccc(S(=O)(=O)Nc2ccccc2C(=O)Nc2nc(-c3ccc(F)cc3)cs2)cc1OC | 3 | 4 | 2 | -26 | 47 | /
O=C(Nc1ccc2ccccc2n1)c1ccccc1Cl | -4 | -107 | 1 | -287 | -9 | -255
Cc1nn(-c2ccc(N3CCCCC3)nn2)c(C)c1CCC(=O)Nc1ccccc1F | -1 | -38 | 6 | 51* | 5 | 48*
CC1=CC(C)(C)Nc2ccc(OC(=O)c3cccnc3)cc21 | -2 | -14 | 27 | 66* | 15 | 62*
O=C1c2ccccc2C(=O)C1c1ccc2ccccc2n1 | -4 | -56 | -8 | -253 | 2 | -381
O=C(Cn1nnnc1CN1CCOCC1)N1CCC(c2cccc(Cl)c2)C1 (centres undefined) | -3 | -4 | 1 | -10 | -1 | /
Cn1c(=O)cc(OCCCC(=O)N2CCCCC2)c2ccccc21 | 1 | -10 | -3 | 39* | -4 | 42*
CCOC(=O)N1CCC(N2CCN(S(=O)(=O)c3ccc([N+](=O)[O-])cc3)CC2)CC1 | 0 | 6 | 0 | 35* | 2 | -10
O=[N+]([O-])c1ccccc1N/N=C/c1cccc(O)c1O | -1 | -34 | 11 | i | -7 | -190
CC1O[C@@H]2O[C@](O[C@H](C)CC[C@@H](C)O)(c3ccccc3)O[C@@H]2C[C@H]1O (some centres undefined) | -2 | 5 | -1 | 0 | -2 | /
CCCn1c(N)c(C(=O)COC(=O)/C=C/c2ccc(OC(F)F)c(OC)c2)c(=O)[nH]c1=O | 0 | 0 | 1 | 1 | 9 | /
Cc1ccc(NC(=O)c2sccc2SCc2cccc(C(F)(F)F)c2)cc1 | 0 | -1 | 0 | -9 | -40 | /
CCn1c(CSc2nc3ccccc3s2)nnc1SCC(=O)c1ccc(Cl)cc1 | 2 | 10 | -2 | 15 | -12 | /
CC(OC(=O)CSc1ccccc1)C(=O)NC1CCCCC1C (centres undefined) | -2 | 20 | -1 | 10 | 2 | /
Cc1cc(C)c2[nH]c(C)c(CN3CCCCCC3)c(=O)c2c1 | -3 | -16 | -1 | 20 | 4 | /
Cn1c(=O)c(=O)n(C)c2cc(N3CCCC3)c(NS(=O)(=O)c3ccc(Cl)cc3)cc21 | -4 | -2 | 1 | -3 | 0 | /
CC(C)c1ccc(/C=C2\SC(=S)N(CCC(=O)NCCCn3ccnc3)C2=O)cc1 | 3 | -8 | 4 | 38* | -4 | 38*
COc1ccccc1-n1nnnc1SCC(=O)N1CCCC1=O | -2 | 13 | 0 | 15 | -2 | /
CCN1/C(=C/c2ccc3cc(C)ccc3[n+]2CC)Sc2cc(C)ccc21 | / | / | / | / | -184 | /
COc1ccc(-c2nc(-c3ccc(C(=O)O)cc3)no2)cc1 | -6 | -17 | -6 | -315 | 2 | -353
O=C(NCc1ccco1)C1CC(c2cccc([N+](=O)[O-])c2)=NO1 (centres undefined) | -2 | 15 | 2 | 10 | -3 | /
CC(C)CN(C(=O)COC(=O)c1ccc(Br)o1)c1c(N)n(Cc2ccccc2)c(=O)[nH]c1=O | -3 | 20 | 1 | 22 | 4 | /
Cc1cccc(NC(=O)CSc2nnc(CNC(=O)c3ccco3)n2C)c1 | -2 | 10 | 0 | 1 | 10 | /
